APJ antagonist = blocks the human apelin receptor APJ | P35414 | CHO-K1 APJ beta-arrestin complementation, luminescence | inhibition, % at 20 µM | 330,000 compounds, 0.32% hits;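 active = inhibition above about 40% at 20 µM, limit read from the data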;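 also: cells challenged with 10 nM apelin-13 agonist together with compound; plate controls were apelin-13 plus DMSO wells for no effect and DMSO wells lacking apelin-13 for full effect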
Target sequence (P35414 whole entry, looked up): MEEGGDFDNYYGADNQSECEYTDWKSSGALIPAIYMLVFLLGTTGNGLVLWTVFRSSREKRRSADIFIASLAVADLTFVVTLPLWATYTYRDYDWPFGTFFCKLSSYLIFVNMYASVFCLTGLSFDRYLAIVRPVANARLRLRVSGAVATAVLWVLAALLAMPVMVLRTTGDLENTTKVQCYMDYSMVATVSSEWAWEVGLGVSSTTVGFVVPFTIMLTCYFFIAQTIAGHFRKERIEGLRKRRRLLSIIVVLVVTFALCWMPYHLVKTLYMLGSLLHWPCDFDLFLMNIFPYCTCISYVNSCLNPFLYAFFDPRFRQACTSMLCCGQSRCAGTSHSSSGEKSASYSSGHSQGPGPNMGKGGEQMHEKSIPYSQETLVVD
CXCR6 inh = CXCR6 (human) receptor inhibition; O00574; 360,000 compounds, 0.36% hits; inhibition, % at 20 µM; CHO-K1 PathHunter CXCR6 beta-arrestin, luminescence; in the data active = inhibition above about 34%, passing the limit was not always enough;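 also: antagonist mode with CXCL16 agonist at 10 nM final; 0% = 10 nM CXCL16 with DMSO and 100% = unstimulated wells without agonist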
APJ agonist = activates the human apelin receptor APJ; CHO-K1 APJ PathHunter beta-arrestin, luminescence; 0% DMSO wells, 100% apelin; activation, % at 20 µM; P35414; AID 2520; 330,000 compounds, 0.11% hits;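 active = activation more than six SD over the plate average, tested at 20 µM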;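 also: 0% = DMSO alone and 100% = apelin-13 at 10 nM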
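Assay system: CHO-K1 APJ beta-arrestin complementation cell line / Compound: single test compound dose, 20 µM final, 1% DMSO / Times: overnight seeding, 90 min compound at 25 °C, 1 h detection / Technique: beta-gal luminescence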
CCR6 antag = blocks CCL20-driven beta-arrestin recruitment at human CCR6; P51684; CHO-K1 CCR6 PathHunter beta-arrestin, luminescence, CCL20-stimulated; inhibition, % at 20 µM; 340,000 compounds, 0.49% hits;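 active = compounds whose inhibition of the agonist-driven luminescence signal at 20 µM reaches about 50%, limit read from the data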;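 also: cells stimulated with CCL20 at 14 nM final; plate controls were DMSO with CCL20 for no effect and DMSO without agonist for full effect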
EBI2 antag = blocks human EBI2 receptor beta-arrestin signaling; EBI2 beta-arrestin recruitment, luminescence, 7a,25-OHC stimulated; inhibition, % at 5 µM; 360,000 compounds, 0.81% hits; in the data active = inhibition above about 38%;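 also: enzyme fragment complementation signal reports receptor beta-arrestin coupling in cells; 0% = agonist plus DMSO wells and 100% = wells without agonist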
iPSC survival up = hiPSC single-cell survival enhancement. ATPlite luminescence; 100% = ROCK inhibitor wells, 0% = DMSO. survival enhancement, % at 20 µM. 360,000 compounds, 0.044% hits. AID 602274; in the data active = survival enhancement above about 18%;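 also: cells exposed to compounds for 16 hours before the ATP read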
EBI2 antag conf = EBI2 (human) antagonism, single concentration confirmation; EBI2 beta-arrestin luminescence, 7a,25-OHC antagonism; shares compounds with EBI2 antag; AID 651997; 2,400 compounds, 29% hits; inhibition, % at 5 µM;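 active = inhibition of at least 50%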
EBI2 agonist = counter-screen for EBI2 antagonists: EBI2 agonist activity | activation, % at 5 µM | EBI2-expressing cells, agonist mode, luminescence, 60 min; 0% vehicle, 100% 7α,25-dihydroxycholesterol control | 2,400 tested, under 10 active | shares compounds with EBI2 antag;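 active = activation of at least 50%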
bGal cs = beta-galactosidase inhibition counter-screen; shares compounds with EBI2 antag; purified beta-galactosidase, luminescent Galacton Star, 15 min; inhibition, % at 5 µM; 2,400 compounds, 1% hits;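 active = replicate-average signal at least 3 plate SD below neutral wells, shown as high inhibition, flagging enzyme-inhibiting false positives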;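 also: 0% = DMSO wells with enzyme and 100% = wells lacking enzyme; higher means stronger loss of beta-gal luminescence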
* = called active by the depositor; · = no result given. The list is not random: actives were taken first. Their share in the collection is about 1.5%.

SMILES	APJ antagonist	CXCR6 inh	APJ agonist	CCR6 antag	EBI2 antag	iPSC survival up	EBI2 antag conf	EBI2 agonist	bGal cs
N#Cc1ccc(OCC(O)CN2CCN(C(c3ccccc3)c3ccccc3)CC2)cc1 (stereo not drawn)	2	4	-1	10	89*	-1	59*	-1	-11
CCOC(=O)N1CC=C2C(C#N)=C(N)C(C#N)(C#N)[C@H](c3ccc(OCC)c(OCC)c3)[C@H]2C1	22	6	-3	17	20	-1	·	·	·
O=C(COc1ccc2ccccc2c1)N1CCN(c2ccccc2O)CC1	-2	-8	-3	-14	71*	-2	62*	0	-8
CC(C)C(NC(=O)C(C)N1C(=O)c2ccccc2C1=O)c1ccccc1 (stereo not drawn)	24	10	-4	13	-3	2	·	·	·
Cc1ccc(OCC(=O)NNC(=O)CSc2nnc(-c3ccc(C)cc3)n2C)cc1	3	-2	-4	2	75*	-2	40	-1	3
O=C(c1ccccc1)N(Cc1ccccc1)c1ccccn1	32	0	-5	-14	1	6	·	·	·
Cc1cccc(C(=O)NC(=S)Nc2ccc(S(=O)(=O)N3CCCCC3)cc2)c1	9	18	-3	41	62*	8	45	-1	-14
CS(=O)(=O)N1CCN(C(=O)COc2ccc3ccccc3c2)CC1	-9	1	-1	7	79*	1	46	1	5
Nc1ccccc1NC1=CC(=O)CC(c2ccccc2)C1 (stereo not drawn)	9	·	-2	·	·	·	·	·	·
Cc1cc(C)c2cc(C(=O)N3CCC(C(=O)c4ccc(F)cc4)CC3)[nH]c2c1	-1	-3	1	14	90*	1	84*	1	1
Cc1cccc(C)c1-n1nnnc1C(c1ccnc2ccccc12)N1CCN(C(=O)OCc2ccccc2)CC1 (stereo not drawn)	·	11	·	·	41*	-1	36	-1	-14
CCC[N+](CC#Cc1ccccc1)(CCC)CC(=O)OC	6	-11	-2	-9	-3	-2	·	·	·
Cc1ccccc1CS(=O)(=O)CCC(=O)NCc1ccc(F)cc1Cl	-1	-3	1	0	-2	-1	·	·	·
COc1cccc(CN(C)C(=O)/C=C/c2ccc(S(=O)(=O)N3CCCCCC3)cc2)c1	6	16	-6	26	6	0	·	·	·
OC(COc1ccc2cc(Br)ccc2c1)CN1CCN(c2ccccn2)CC1 (stereo not drawn)	16	-13	-3	-6	82*	1	49	1	-13
CC(=O)C1=C(O)C(=O)N(c2ccccn2)C1c1cccc(F)c1 (stereo not drawn)	8	-5	-3	10	-10	0	·	·	·
CSc1ccc(C(=S)N2CCN(C(c3ccccc3)c3ccccc3)CC2)cc1	9	15	-5	0	83*	-1	39	1	8
CCc1nc2ccc(C(=O)NCCOc3ccc(OC)cc3)cn2c1N(CC)CCOC	·	-3	·	·	45*	0	37	2	0
COc1ccc2[nH]c(=O)c(C(c3nnnn3C3CCCC3)N(C)C3CCCCC3)cc2c1 (stereo not drawn)	10	4	-2	22	62*	1	38	0	-9
Cc1cc(C)cc(N(CC(=O)NC2CCCC2)S(=O)(=O)c2c(C)[nH]c(=O)[nH]c2=O)c1	7	4	-5	6	-3	0	·	·	·
OC(COc1ccccc1)CN1CCN(C(c2ccccc2)c2ccccc2)CC1 (stereo not drawn)	-1	5	0	4	59*	-1	22	0	-8
Cc1cc(C)c2cc(C(=O)N3CCC(Cc4ccccc4)CC3)[nH]c2c1	-16	4	-2	11	64*	0	41	2	-10
CC(NC(=O)CCCOc1ccc(Cl)cc1)c1ccccc1 (stereo not drawn)	0	-10	5	5	44*	-1	10	-1	-11
CCN(CC(=O)NCc1cccs1)C(=O)COc1ccc(C(C)=O)cc1	0	-9	-3	7	-4	2	·	·	·
COCCOC(=O)c1c(NC(=O)CN2CCCc3ccccc32)sc(C(N)=O)c1C	3	-5	-3	-2	76*	1	49	1	-1
SMILES	APJ antagonist	CXCR6 inh	APJ agonist	CCR6 antag	EBI2 antag	iPSC survival up	EBI2 antag conf	EBI2 agonist	bGal cs
COc1cc2c(cc1OC)C(c1cc(OC)c(OC)c(OC)c1)C1(O)C(=O)OCC1(O)C2 (stereo not drawn)	·	-1	·	-2	-1	1	·	·	·
CC(C)c1ccc(Nc2ncc3c(n2)CCN(C(=O)Nc2ccc(F)c(Cl)c2)C3)cc1	·	-12	·	·	52*	-2	20	1	3
O=C(/C=C/c1ccccc1)N1CCN(Cc2nc3ccccc3c(=O)[nH]2)CC1	-19	-1	-3	-1	72*	-1	75*	0	5
COc1cc(-c2ccc3c(=O)c4ccccc4n(C)c3c2)cc(OC)c1OC	7	1	13	1	-38	-1	·	·	·
Cc1ccc(S(=O)(=O)N2CCCCC2)cc1NC(=O)c1cnccn1	12	-12	-4	9	-10	0	·	·	·
CN1CCN(C(=O)/C=C/c2ccc(Cl)c(Cl)c2)CC1	7	4	-5	9	92*	0	61*	2	4
CC(=O)Cn1ncc(N(C)Cc2ccccc2)c(Cl)c1=O	9	4	-2	-2	-1	0	·	·	·
CC1(C(=O)Nc2ccc3[nH]ncc3c2)CCN1C(=O)C/C=C/c1ccccc1 (stereo not drawn)	·	-1	·	·	21	5	·	·	·
Brc1ccc(OCc2nnc(SCC3CCCCC3)o2)cc1	-16	3	3	6	69*	-1	27	1	-6
Cc1cc(C)n2nc(SCC(=O)N3CCN(c4ccccc4)CC3)nc2n1	0	-1	0	4	2	4	·	·	·
CCOC(=O)C1=CN(Cc2ccco2)S(=O)(=O)N(CC)C1c1cccc(OC)c1 (stereo not drawn)	·	-1	·	27	7	1	·	·	·
Cc1ccc(C)c(S(=O)(=O)N2CCN(C(=O)CSc3ccccc3)CC2)c1	3	11	2	8	57*	0	62*	1	6
O=C(NCCN1C(=O)S/C(=C\c2ccc(Cl)cc2)C1=O)c1ccc(F)c(S(=O)(=O)N2CCOCC2)c1	-8	0	0	-5	67*	1	48	2	-1
